Screening results (PubChem BioAssay)
OXTR potentiate: potentiators of human oxytocin receptor; P30559; CHO-OTR cells, Fluo-8 calcium fluorescence, potentiator mode; 0% = oxytocin EC15, 100% = EC100; activation, % at 3 µM; actives 0.061% (n = 320,000); AID 2445;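 active = activation above that plate's cutoff, the mean activation of tested compounds plus 3 SD, cut at about 6.6% in these data, passing the limit was not always enough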;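 also: 100% uses oxytocin at 75 nM as the full agonist control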
Target sequence (P30559 whole entry, looked up): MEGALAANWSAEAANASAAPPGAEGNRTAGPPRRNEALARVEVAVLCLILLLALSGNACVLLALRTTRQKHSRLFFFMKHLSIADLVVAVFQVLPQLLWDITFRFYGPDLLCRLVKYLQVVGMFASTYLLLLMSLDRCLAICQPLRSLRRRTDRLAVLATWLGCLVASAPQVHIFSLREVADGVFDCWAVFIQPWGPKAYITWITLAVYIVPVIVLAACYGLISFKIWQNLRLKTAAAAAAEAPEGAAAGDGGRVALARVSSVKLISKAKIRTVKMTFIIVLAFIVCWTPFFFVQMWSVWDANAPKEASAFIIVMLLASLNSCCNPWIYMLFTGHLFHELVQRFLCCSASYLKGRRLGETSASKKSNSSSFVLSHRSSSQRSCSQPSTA
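Assay system: CHO-OTR cells, human receptor / Also added: oxytocin at about EC15, sub-maximal agonist stimulus / Dosing: single dose, 3.0 µM nominal final compound concentration / Incubation: 6 min pre-incubation, 100 s read / Technique: Fluo-8 calcium dye fluorescence / Read-out: % activation vs EC15 and EC100 oxytocin / Benchmarks: EC15 oxytocin low, 75 nM oxytocin high / Replicates: singlicate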
V1R ag counter: V1a receptor agonism, counter-screen for OXTR agonists | CHO-V1R cells, Fluo-8 calcium fluorescence, agonist mode; 0% DMSO, 100% 3 nM vasopressin | activation, % at 3 µM | actives 0.25% (n = 320,000) | AID 2797;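 active = activation above the mean activation of all tested compounds plus 3 SD, per screening run, cut at about 20% in these data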;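 also: signal is peak over basal fluorescence ratio across a 100 second FLIPR read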
OXTR ag: activates the human oxytocin receptor; CHO-OTR cells, Fluo-8 calcium fluorescence; normalized: DMSO 0%, oxytocin 100%; activation, % at 3 µM; actives 0.32% (n = 320,000); P30559;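 active = activation above the mean of all tested compounds plus 3 SD, cutoff set per screening run, cut at about 20% in these data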;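 also: peak over basal fluorescence ratio from a 100 s FLIPR kinetic read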
zfTRPN1 agonist: zebrafish TRPN1 (NompC) channel agonism | HEK293 zebrafish TRPN1-YFP, Fluo-8 calcium fluorescence; 100% = response to 87 µM carbachol | activation, % at 3 µM | actives 0.18% (n = 220,000) | AID 1424;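 active = activation above its plate's cutoff, the mean activation of test wells on that plate plus 3 SD, cut at about 19% in these data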;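 also: 0% = DMSO alone and 100% = 87 µM carbachol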
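System: zebrafish TRPN1-YFP in HEK293 cells / Dosing: 3 µM single point / Timing: dye loading 1 h at 37 °C, then 30 min room temperature / Signal: Fluo-8 calcium fluorescence, excitation 470-495 nm, emission 515-575 nm / Read-out basis: percent activation from peak over basal fluorescence ratio, control-normalized / Control set: high carbachol 87 µM, low DMSO alone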
TRPML3 ag: agonists of human TRPML3 channel. AID 1448. HEK293 TRPML3-YFP, Fluo-8 calcium fluorescence; 100% = the carbachol control signal. Q8TDD5. actives 0.29% (n = 220,000). activation, % at 3 µM;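 active = activation above its plate's cutoff, the mean activation of the plate's test wells plus 3 SD, cut at about 12% in these data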;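 also: 0% = DMSO only wells and 100% = carbachol wells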
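Test system – HEK293 line with stable expression of human TRPML3-YFP channel · Control set – carbachol 87 µM final as high control (100%), DMSO as low control (0%) · Signal – Fluo-8 calcium dye fluorescence, ex 470-495, em 515-575 nm · Incubation – 1-h 37 °C dye load, 5-s basal, 120-s post-compound reads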
Numbers without * were called inactive; . = no result given. A selection: hits, their analogues and other compounds. The true share with any hit is near 0.55%.

SMILES | OXTR potentiate | V1R ag counter | OXTR ag | zfTRPN1 agonist | TRPML3 ag
NC(=O)c1ccc(/C=N/O)[n+](Cc2ccccc2)c1 | 4 | 0 | 2 | . | .
O=C1N/C(=C/c2ccc(N3CCCC3)cc2)C(=O)N1c1ccccc1 | -3 | 4 | 2 | 0 | 0
Cc1ccc(C2=NN(S(=O)(=O)c3ccccc3)C(c3ccco3)C2)cc1 (configuration not stated) | 1 | 1 | 0 | . | .
Cc1nc(-c2ccc(S(=O)(=O)Nc3ccc(Br)cc3F)cc2)co1 | -14 | 3 | 3 | . | .
CCCCCCCCCCCCCCCCn1cc[n+](C)c1 | -20 | 35* | 25* | 1 | 0
CCN1C(=O)c2cccc3c(S(=O)(=O)NCc4ccccc4)ccc1c23 | -8 | 2 | 1 | . | .
N[C@@H](CO)c1nnc([C@H](Cc2ccc(O)cc2)NC(=O)C2CCNCC2)o1 | 1 | 0 | 0 | 2 | 1
CCc1ccc(NC(=O)C(C)OC(=O)/C=C/c2ccc(O)c(OC)c2)cc1 (configuration not stated) | -11 | 34* | 45* | . | .
O=C(NCCS(=O)(=O)N1CCN(c2ccccc2F)CC1)c1cccc(Br)c1 | -3 | 2 | 1 | . | .
O=C(NCCc1ccc(F)cc1)c1cccc2c1C(=O)c1ccc(N3CCC(Cc4ccccc4)CC3)cc1S2(=O)=O | -10 | 27* | 30* | . | .
Cc1cc(S(=O)(=O)Nc2ccc(C(=O)NCC3(N4CCCCC4)CCCCC3)cc2)ccc1F | 7 | 0 | 1 | . | .
O=C(CNC(=O)c1ccc(Br)o1)Nc1cccc(S(=O)(=O)N2CCOCC2)c1 | -3 | 1 | 1 | . | .
CCc1ccc(NC(=O)C2(c3ccccc3)CC2(Cl)Cl)cc1 (configuration not stated) | -25 | 30* | 25* | 14 | 6
COc1ccc(/C=C2\SC(=O)NC2=S)cc1OC | -13 | 36* | 29* | 74* | 43*
CCC1(c2ccc(F)cc2)NC(=O)N(CC(=O)c2cc(C)n(C3CC3)c2C)C1=O (configuration not stated) | -22 | 30* | 31* | . | .
O=C(Nc1cccc([N+](=O)[O-])c1)Nc1cccs1 | -38 | 10 | 17 | 20* | 13*
C=C(C)CN(CC)C(=O)COc1ccc(S(=O)(=O)Nc2ccc(OC)cc2)cc1 | -22 | 24* | 29* | 11 | 4
CCC(=O)c1ccc(OC(=O)c2ccc(Br)o2)cc1 | -21 | 44* | 35* | 0 | 0
CC(C)(C)CNC(=O)c1cccc2c1C(=O)c1ccc(N3CCCC3)cc1S2(=O)=O | -9 | 11 | 8 | . | .
COc1cc(-c2n[nH]c(=S)n2/N=C/c2cccn2C)cc(OC)c1OC | -22 | 51* | 72* | 64* | 35*
CCOc1ccc(-c2c(C(=O)N/N=C(\C)c3ccccc3OC)nnn2-c2nonc2N)cc1 | -19 | 0 | -1 | . | .
O=C(NC(Nc1nc2ccc([N+](=O)[O-])cc2s1)(C(F)(F)F)C(F)(F)F)c1ccccc1Cl | -11 | 5 | 2 | 23* | 23*
CN(C)S(=O)(=O)N(CC(=O)Nc1ccc(S(=O)(=O)N2CCCC2)cc1)c1ccccc1 | -1 | 1 | 0 | . | .
COc1cc(-c2noc(C)c2-c2ccc(N(C)C)nc2)cc(OC)c1OC | -18 | 34* | 36* | . | .
COc1ccc(C(=O)/C=C/c2ccc(N(C)C)cc2)c(OC)c1 | -23 | 154* | 135* | 44* | 20*
SMILES | OXTR potentiate | V1R ag counter | OXTR ag | zfTRPN1 agonist | TRPML3 ag
Cc1sc2ncnc(SCC(=O)Nc3ccc(S(=O)(=O)N4CCOCC4)cc3)c2c1C | 2 | 2 | 1 | . | .
COc1ccc2noc3c2c1C(=O)c1ccccc1-3 | -9 | 221* | 169* | . | .
COc1ccc(N=C2SCC(=O)N2CCc2ccc(OC)c(OC)c2)cc1 | -6 | 2 | 1 | 5 | 2
CCOc1ccc(S(=O)(=O)Nc2ccc(C(=O)N3CCCC3)cc2)cc1 | -9 | 3 | 4 | . | .
CC(O)CNCc1ccc(-c2ccccc2)cc1 (configuration not stated) | -3 | 3 | 4 | 2 | 0
O=C(O)/C=C/c1ccc([N+](=O)[O-])o1 | -4 | 4 | 2 | 4 | 2
CN(C)c1ccc(/C=C(/C#N)C(=O)NCc2ccccc2)o1 | -11 | 23* | 20* | 20* | 20*
CC(C)N(Cc1nc(-c2ccccc2)no1)S(=O)(=O)c1ccccc1 | -4 | 1 | -2 | -1 | 25*
COc1cc(C)nc(NC(=S)N(C)C(=O)c2ccccc2)n1 | -8 | -1 | -3 | -2 | -1
